# A selection: hits, their analogues and other compounds. The true share with any hit is near 1.6%.
# UHRF1 MBD2 ctr: human UHRF1 methylated DNA binding inhibitors. UHRF1 binding to methylated oligo, TR-FRET. inhibition, % at 4.4 µM. 370,000 compounds, 0.75% hits. AID 687016;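 note: UHRF1 SRA domain binding a hemimethylated CpG hairpin DNA probe; 0% = median of test compound wells and 100% = reference inhibitor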
# TDP2 absorb: TDP2 (human) inhibition, absorbance primary screen; recombinant TDP2, T5PNP hydrolysis, p-nitrophenol absorbance 415 nm; O95551; inhibition, % at 12.8 µM; 370,000 compounds, 0.34% hits;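 active = inhibition above the mean of all tested compounds plus 3 SD, set per campaign, cut at about 25% in these data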;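 note: 0% = DMSO with enzyme and 100% = buffer with substrate but no TDP2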
# Target sequence (O95551 whole entry, looked up): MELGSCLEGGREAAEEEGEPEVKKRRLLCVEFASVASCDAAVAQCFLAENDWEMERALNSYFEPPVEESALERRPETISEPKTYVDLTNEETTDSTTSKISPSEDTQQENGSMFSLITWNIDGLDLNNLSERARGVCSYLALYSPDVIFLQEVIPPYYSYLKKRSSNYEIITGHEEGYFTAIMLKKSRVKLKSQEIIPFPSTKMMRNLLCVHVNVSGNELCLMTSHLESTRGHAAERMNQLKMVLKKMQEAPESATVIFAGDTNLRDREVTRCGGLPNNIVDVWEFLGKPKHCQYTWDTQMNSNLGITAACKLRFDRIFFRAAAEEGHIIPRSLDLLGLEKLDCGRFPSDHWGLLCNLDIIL
#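 System: recombinant human TDP2 / Amount: 120 nM TDP2 per well / Also added: 5 mM T5PNP chromogenic substrate / Doses: 12.8 µM single point, 1% DMSO / Incubation: 2 h at 37 °C / Detection: p-Nitrophenol epi absorbance / Evaluation: % inhibition relative to enzyme-containing and enzyme-free wells / Repeats: singlicate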
# MBD2 DNA inh: inhibitors of human MBD2 binding to methylated oligonucleotide; Q9UBB5; TR-FRET; inhibition, % at 4.4 µM; 370,000 compounds, 0.31% hits; in the data active = inhibition above about 13%
# LEDGF integ inh: blocks HIV-1 LEDGF/p75-dependent DNA integration | 370,000 compounds, 0.64% hits | TR-FRET IN-LEDGF/p75 DNA integration, Eu/Cy5 | AID 743269 | inhibition, % at 3.7 µM;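 active = inhibition above the screen-wide mean plus 3 SD, cut at about 13% in these data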;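 note: signal is the Cy5 over europium emission ratio at 671 and 618 nm; 0% = plate median of compound wells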
# UHRF1 ctr MBD2: inhibits human UHRF1 binding to methylated oligonucleotide, MBD2 counter-screen. 1,000 compounds, 25% hits. TR-FRET. shares compounds with MBD2 DNA inh. AID 720530. inhibition, % at 4.4 µM;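 note: UHRF1 SRA domain binding a labeled hemimethylated CpG hairpin DNA; 0% = vehicle only and 100% = reference inhibitor with vehicle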
# MBD2 confirm: confirmation of human MBD2-DBD methylated oligonucleotide binding inhibitors | shares compounds with MBD2 DNA inh | TR-FRET MBD2-DBD binding to methylated oligonucleotide | inhibition, % at 4.4 µM | 1,000 compounds, 26% hits | AID 720531; in the data active = inhibition above about 14%
# An asterisk follows results filed as active; / = not tested or not shown. Cut-off read from the data, not from the text of the source, unless noted: active = inhibition above about 21%; inactive = the rest.
SMILES,UHRF1 MBD2 ctr,TDP2 absorb,MBD2 DNA inh,LEDGF integ inh,UHRF1 ctr MBD2,MBD2 confirm
N#CCc1ccc(C(=O)c2ccccc2)s1,-1,1,0,0,/,/
CCCOc1c(OC)cccc1C1CC(=O)Nc2cc(OC)c(OC)c(OC)c21 (stereo not given),-1,-17,0,0,/,/
Cc1ccc(CN2C(=O)N/C(=C\c3ccc(-c4ccc(C(=O)O)cc4C)o3)C2=O)cc1,14,21,8,5,/,/
CCC(C)(c1ccc(C=O)s1)c1ccc(C=O)s1,-3,8,-1,6,/,/
CC(=O)Nc1ccc2c(c1)ncn2C1CCCCC1,-2,-5,34*,-1,3,2
Cc1cc(C)n(C(=O)/C(C#N)=C/N(C)C)n1,5,5,39*,2,4,5
O=c1[nH]c(=S)[nH]c2c1C(c1ccc(Br)cc1)c1c([nH]c(=S)[nH]c1=O)O2,107*,53*,105*,83*,104*,88*
N#C/C(=C\c1ccncc1)C(=O)Nc1ccc(C(=O)O)cc1,0,-23,-1,9,/,/
CCOCCCNC(=O)C1CCC(CNS(=O)(=O)c2ccc(F)cc2)CC1 (stereo not given),3,-2,7,-1,/,/
Cc1cc(C(=O)COC(=O)c2cc(Cl)c(O)c(Cl)c2)c(C)n1C,33*,14,17*,43*,4,6
O=C(NC1CC1)C1CCN(S(=O)(=O)c2ccc(Cl)c([N+](=O)[O-])c2)CC1,5,4,35*,-5,7,3
CC(=O)C1=C(O)C(=O)N(Cc2cccnc2)C1c1ccc(C)cc1 (stereo not given),-9,4,-5,0,/,/
CCOc1cccc(CN2CCCC(CNC(=O)c3cccc(OC)c3OC)C2)c1 (stereo not given),5,-11,16*,2,6,1
NS(=O)(=O)c1ccc(NC(CNS(=O)(=O)c2ccccc2)c2ccccc2)cc1 (stereo not given),19,3,14*,2,3,1
COc1ccc(NC(=O)c2cccc(NC(=O)c3ccccc3)c2)cc1,-1,5,-1,2,/,/
CN1CCCN(C(=O)C2CCCN(C(=O)c3ccc4c(c3)NC(=O)CS4)C2)CC1 (stereo not given),0,-6,25*,6,9,3
COc1ccc(C(=O)COC(=O)C(CCCCN2C(=O)C3C4C=CC(C4)C3C2=O)N2C(=O)C3C4C=CC(C4)C3C2=O)cc1 (stereo not given),0,-11,-4,11,/,/
O=C(Cn1cnc([N+](=O)[O-])n1)c1ccccc1,1,-2,3,-4,/,/
O=C(NC1CCC1)c1ccc(C#Cc2cccc(F)c2)nc1,17,3,17*,7,14,10
CC(C)(C)c1nnc(N/N=C/c2ccccc2O)n(N)c1=O,-3,-6,-1,-4,/,/
CC1CCC(NCc2ccco2)CC1 (stereo not given),2,-4,18*,1,0,6
COC(C(=O)N1CCC(CCC(=O)Nc2ccccc2)CC1)c1ccccc1 (stereo not given),27*,-16,15*,-3,4,4
CC(=O)O[C@]1(C(C)=O)CC[C@H]2[C@@H]3C=C(C)C4=CC(=O)CC[C@@H]4[C@H]3CC[C@@]21C,-2,3,-9,1,/,/
COc1cccc(C(=O)N2CCN(Cc3ccco3)CC2)c1OC,6,-1,-2,5,/,/
CCNC(=O)c1ccccc1NC(=O)C1CC(=O)N(C(C)C)C1 (stereo not given),2,2,6,-1,/,/
SMILES,UHRF1 MBD2 ctr,TDP2 absorb,MBD2 DNA inh,LEDGF integ inh,UHRF1 ctr MBD2,MBD2 confirm
CC1CCCN(CCCNC(=O)c2ccc3c(c2)N(Cc2ccc(F)cc2)C(=O)c2ccccc2S3=O)C1 (stereo not given),-1,4,17*,0,7,3
Cc1ccc(-c2csc3nc4cc(C(=O)NC5CCC(O)CC5)ccc4c(=O)n23)cc1 (stereo not given),20,13,14*,1,13,8
COC(=O)C[C@H]1C[C@H]2c3cc(NS(=O)(=O)c4ccc(OC)cc4)ccc3O[C@H]2[C@H](CO)O1,12,2,21*,-2,9,3
O=c1cc(-c2ccc(O)cc2)oc2c(C3O[C@H](CO)[C@@H](O)[C@H](O)[C@H]3O)c(O)cc(O)c12 (stereo not given in full),-9,9,1,2,/,/
Cc1ccccc1OCC(=O)NS(=O)(=O)c1ccc(Cl)cc1,-2,5,14*,0,3,2
Cc1ccc(SC2=C(Sc3ccc(C)cc3)C(=O)c3ccccc3C2=O)cc1,0,18,-3,-1,/,/
CCOc1ccc(C(=O)OCc2nnc(-c3cccs3)o2)cc1OC,3,7,3,-2,/,/
CC(=O)Oc1cc(C(C)C)c(OCCN(C)C)cc1C,0,-4,0,-3,/,/
Cc1cc2[nH]c3c(c[n+](C)c4ccccc34)c2cc1C,51*,-6,83*,5,60*,88*
CN(C(=O)C=Cc1ccccc1)c1ccccc1,2,3,24*,-1,5,1
COc1cccc(CNC(=O)C2(C)Oc3ccccc3NC2=O)c1 (stereo not given),2,-2,61*,1,7,1
COc1ccc(Cc2nnc(SCC(=O)Nc3nc(C)cs3)o2)cc1,-2,-8,-8,-4,/,/
Clc1ccc2c(c1)-c1ccccc1C1=NCCN12,-3,9,22*,-5,2,42*
O=C(COC(=O)c1ccccc1O)Nc1cccc2ccccc12,17,-2,14*,-1,9,2
COc1ccccc1OCC(O)CNCc1ccc2c(c1)OCO2 (stereo not given),0,1,18*,-1,8,5
COC(=O)C1=C(C)N(Cc2ccc(OC)cc2)C(=O)C1,3,-19,2,4,/,/
CCc1ccc(S(=O)(=O)N2CCN(Cc3ccco3)CC2)cc1,1,3,5,-6,/,/
O=C(Nc1cnc2ccccc2c1)N1CCOCC1,20,-10,16*,0,13,7
COc1ccc(-c2[nH][nH]c(=O)c2NC(=O)c2ccccn2)cc1,-10,8,-6,-6,/,/
C[C@H]1CN([C@@H](C)CO)S(=O)(=O)c2ccc(Br)cc2O[C@H]1CN(C)C(=O)CN(C)C,0,3,-2,-1,/,/
NC(=O)c1cc([N+](=O)[O-])c(Cl)cc1NCc1ccncc1,-3,-9,-1,3,/,/
COc1cccc2c1C(=O)c1c(O)c3c(c(O)c1C2=O)C[C@@](O)(C(C)=O)C[C@@H]3O[C@H]1C[C@H](N)[C@H](O)[C@H](C)O1,91*,9,107*,4,98*,110*

# Source: PubChem BioAssay
